The target in data set [1] is T1, human CYP8B1 (Homo sapiens, UniProt Q9UNU6).
T1 sequence (Q9UNU6 26-501 limits assumed): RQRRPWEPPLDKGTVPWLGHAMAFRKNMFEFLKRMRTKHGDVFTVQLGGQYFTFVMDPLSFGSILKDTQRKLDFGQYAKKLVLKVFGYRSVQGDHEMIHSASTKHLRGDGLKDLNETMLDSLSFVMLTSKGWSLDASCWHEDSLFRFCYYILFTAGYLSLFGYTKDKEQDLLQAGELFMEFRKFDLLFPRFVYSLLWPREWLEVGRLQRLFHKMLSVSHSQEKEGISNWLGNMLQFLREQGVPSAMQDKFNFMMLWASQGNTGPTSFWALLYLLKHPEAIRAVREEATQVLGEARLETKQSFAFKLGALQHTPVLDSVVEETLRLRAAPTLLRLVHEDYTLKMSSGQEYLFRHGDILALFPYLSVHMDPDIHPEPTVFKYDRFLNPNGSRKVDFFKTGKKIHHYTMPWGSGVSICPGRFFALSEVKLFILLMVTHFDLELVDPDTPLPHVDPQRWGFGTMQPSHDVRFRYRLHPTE
As to the kind of experiment: Ligand-binding assay by shift of the heme Soret peak, wild type CYP8B1. The following applies: for Shift in Soret peak: spectral binding type, wild type CYP8B1; for Kd / KD: azoles, single site binding fit, interval in parentheses. In a few lines: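 Recombinant human CYP8B1 was expressed in E. coli with groES-groEL co-expression and purified by Ni-NTA and cation-exchange chromatography. Ligand was titrated into 1 μM enzyme in 50 mM potassium phosphate with 20% glycerol, in a 1 cm cuvette; azoles were dissolved in DMSO. The Soret shift (local absorbance maximum minus minimum) was plotted against concentration and fitted to a single-site specific binding equation, in triplicate.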

For the next data set, the target named is T2, CYP8B1 W281F (Homo sapiens, UniProt Q9UNU6, W281F).
T2 sequence (Q9UNU6 26-501 W281F limits assumed): T1 sequence (Q9UNU6 26-501 limits assumed) with W256F
Put plainly: Ligand-binding assay by shift of the heme Soret peak, CYP8B1 W281F mutant.

The conditions of data set [2]: cited from earlier work.
Data set [3] addresses T1, human CYP8B1. Put plainly: CYP8B1 inhibition assays. The following applies: activity remaining vs control without inhibitor, 80 μM inhibitor. The format is biochemical. In a few lines:
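Test compound at 80 μM was added to the kinetic assay: 0.01 μM CYP8B1 and 0.06 μM human P450 reductase in 50 mM potassium phosphate pH 7.4 with 20% glycerol, preincubated 10 min at room temperature. Substrate 7α-hydroxycholest-4-en-3-one was added, 200 μM NADPH started the reaction at 37 °C, and chloroform stopped it. The 12α-hydroxy product was measured by HPLC-UV at 240 nm. Activity is % of an inhibitor-free control; duplicate or triplicate.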

Substrate in data set [4]: CC(C)CCC[C@@H](C)[C@H]1CC[C@H]2[C@@H]3[C@H](O)CC4=CC(=O)CC[C@]4(C)[C@H]3CC[C@]12C
It is filed as biochemical, human. The following applies: other: W281F mutant, 95% CI; pH 7.4.

Substrate in data set [5]: CC(C)CCC[C@@H](C)[C@H]1CC[C@H]2[C@@H]3[C@H](O)CC4=CC(=O)CC[C@]4(C)[C@H]3CC[C@]12C
The format is biochemical, human. The note with it: other: wild type CYP8B1, 95% CI; pH 7.4.

Substitutions are numbered along the chain they refer to. In names and notes the source's numbering stands. Entries after “also recorded” stand apart in the source; their conditions may differ. Like-named read-outs stand apart in the source and are kept apart here.

We go through eleven molecules from PMC9463588 (The Journal of Biological Chemistry, 2022).

Broadly, the Kd is the constant that tells how readily two partners part at equilibrium. The Km is the substrate concentration at which the rate is half of its maximum. What is called kcat is the number of substrate molecules converted per active site and unit of time at saturation.

As for `CC(C)CCC[C@@H](C)[C@H]1CC[C@H]2[C@@H]3[C@H](O)CC4=CC(=O)CC[C@]4(C)[C@H]3CC[C@]12C` [7α-hydroxycholest-4-en-3-one], the “Shift in Soret peak” value on human CYP8B1 [1] is listed as “type I”. In addition, the Kd on CYP8B1 W281F was found to be 34.3 nM.

For `C[C@H](CCC(=O)O)[C@H]1CC[C@H]2[C@@H]3[C@H](O)C[C@@H]4C[C@H](O)CC[C@]4(C)[C@H]3C[C@H](O)[C@]12C` [Cholic acid], in data set [2], the critical micellar concentration was around 50 µM.

Regarding `Clc1ccccc1C(c1ccccc1)(c1ccccc1)n1ccnc1` [Clotrimazole], on human CYP8B1 [1], the Kd amounted to 1600 nM and the “Shift in Soret peak” value is recorded as “Type II”. The “Turnover at 80 μM (%)” value on human CYP8B1 [3] was 6.8%.

For `Clc1ccc(COC(Cn2ccnc2)c2ccc(Cl)cc2Cl)cc1` (centres unmarked) [Econazole], at human CYP8B1 [1], the Kd amounted to 57 nM, the KD entry was “submicromolar” and the “Shift in Soret peak” value was “Type II”. Besides, the “Turnover at 80 μM (%)” value on human CYP8B1 [3] is given as 1.7%.

On to `OC(Cn1cncn1)(Cn1cncn1)c1ccc(F)cc1F` [Fluconazole], for which the “Shift in Soret peak” value at human CYP8B1 [1] is “None”; on human CYP8B1 [1] (listed as fluconazole), “did not induce a shift; also recorded: no binding”. Also, at human CYP8B1 [3], the “Turnover at 80 μM (%)” value was determined as 95%.

Regarding `CC(=O)N1CCN(c2ccc(OCC3COC(Cn4ccnc4)(c4ccc(Cl)cc4Cl)O3)cc2)CC1` (centres unmarked) [Ketoconazole], at human CYP8B1 [1], the Kd stood at 1300 nM, the KD entry is reported as “micromolar” and the “Shift in Soret peak” value is given as “Type II”. Moreover, the “Turnover at 80 μM (%)” value on human CYP8B1 [3] was determined as 16%.

Turning to `Clc1cccc(C(c2ccc3[nH]cnc3c2)n2ccnc2)c1` (centres unmarked) [Liarozole], on human CYP8B1 [1], the Kd was 1300 nM and the “Shift in Soret peak” value was “Type II”. The “Turnover at 80 μM (%)” value on human CYP8B1 [3] came out at 30%.

Take `Clc1ccc(COC(Cn2ccnc2)c2ccc(Cl)cc2Cl)c(Cl)c1` (centres unmarked) [Miconazole]: on human CYP8B1 [1], the Kd was found to be 98 nM, the KD entry is “submicromolar” and the “Shift in Soret peak” value is on record as “Type II”. For the same molecule, on human CYP8B1 [3], the “Turnover at 80 μM (%)” value turned out to be 0.75%. Besides, the “Turnover at 80 μM (%)” value on human CYP8B1 [3] (listed as miconazole) is reported as “less than 1%”.

On to `Clc1ccc(C(Cn2ccnc2)OCc2ccsc2Cl)c(Cl)c1` (centres unmarked) [Tioconazole], for which, at human CYP8B1 [1], the Kd worked out at 210 nM, the KD result was “submicromolar” and the “Shift in Soret peak” value was “Type II”. At human CYP8B1 [3], the “Turnover at 80 μM (%)” value was found to be 1.4%.

B1: CYP8B1 W281F (Homo sapiens; W281F) (protein)
chain: T1 sequence (Q9UNU6 26-501 limits assumed) with W256F
On to B1, for which, in data set [4], the Km came out at 0.54 µM, the kcat was 0.02 s⁻¹ and the kcat/Km amounted to 2.2 μM^−^1min^−1.

B2: human CYP8B1 (Homo sapiens) (protein)
chain: T1 sequence (Q9UNU6 26-501 limits assumed)
For B2, in data set [5], the Km stood at 0.5 µM, the kcat was 0.123 s⁻¹ and the kcat/Km worked out at 14.7 μM^−^1min^−1.
